Source: ChEMBL document CHEMBL1165950, “Design and synthesis of new potent anticancer pyrazoles with high FLT3 kinase inhibitory selectivity” (Bioorg Med Chem, 2010)

Key:
Format in all cases: functional
OVCAR-5 = assay: Cytotoxicity against human OVCAR5 cells assessed as cell growth at 0.001 uM after 48 hrs by sulforhodamine B assay; conditions: OVCAR-5, 48 h, read-out: Activity
EKVX [1] = assay: Cytotoxicity against human EKVX cells assessed as cell growth at 0.01 uM after 48 hrs by sulforhodamine B assay; conditions: read-out: Activity
HOP-62 = assay: Growth inhibition of human HOP62 cells after 48 hrs by sulforhodamine B assay; conditions: HOP-62, 48 h
Outline: (§1)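 NCI 60-cell screen, five-dose mode. Cells grown in RPMI 1640 with 5% FBS and 2 mM L-glutamine and plated at 5000-40,000 cells/well according to doubling time. After 24 h preincubation, a Tz plate was TCA-fixed. Five concentrations (10-fold or 1/2 log dilutions) were applied for 48 h at 37 °C. SRB staining read at 515 nm. IC50 taken from [(Ti-Tz)/(C-Tz)]×100 = 50.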

EKVX [2] = assay: Cytotoxicity against human EKVX cells assessed as cell growth at 100 nM after 48 hrs by sulforhodamine B assay; conditions: read-out: Activity
MDA-MB-468 = assay: Cytotoxicity against human MDA-MB-468 cells assessed as cell growth at 1 uM after 48 hrs by sulforhodamine B assay; conditions: MDA-MB-468, 48 h, read-out: Activity
SNB-19 = assay: Cytotoxicity against human SNB19 cells assessed as cell growth at 0.01 uM after 48 hrs by sulforhodamine B assay; conditions: SNB-19, 48 h, read-out: Activity
K562 = assay: Cytotoxicity against human K562 cells assessed as cell growth at 0.01 uM after 48 hrs by sulforhodamine B assay; conditions: K562, 48 h, read-out: Activity
MDA-MB-231 [3] = assay: Cytotoxicity against human MDA-MB-231 cells assessed as cell growth at 0.001 uM after 48 hrs by sulforhodamine B assay; conditions: MDA-MB-231, 48 h, read-out: Activity
SNB-75 = assay: Cytotoxicity against human SNB75 cells assessed as cell growth at 10 uM after 48 hrs by sulforhodamine B assay; conditions: SNB-75, 48 h, read-out: Activity
EKVX [4] = assay: Cytotoxicity against human EKVX cells assessed as cell growth at 10 uM after 48 hrs by sulforhodamine B assay; conditions: read-out: Activity
NCI-H322M [5] = assay: Cytotoxicity against human NCI-H322M cells assessed as cell growth at 10 uM; conditions: read-out: Activity
Outline: (§2)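 NCI-60 screen: cells grown in RPMI 1640 with 5% FBS and 2 mM L-glutamine, plated at 5000–40,000 cells/well according to doubling time, and preincubated 24 h at 37 °C, 5% CO2. The single 10 µM dose (DMSO stock) was added, then incubated 48 h. Cells were TCA-fixed and stained with 0.4% SRB, read at 515 nm, and growth % calculated against time-zero and control plates.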

CAKI-1 = assay: Growth inhibition of human Caki1 cells after 48 hrs by sulforhodamine B assay; conditions: CAKI-1, 48 h
Outline: (§3)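 NCI five-dose SRB assay in RPMI 1640 with 5% FBS and 2 mM L-glutamine. Cells were preincubated 24 h, then exposed 48 h at 37 °C to five concentrations (10-fold or half-log serial dilutions from DMSO stocks). TCA fixation, SRB staining, and absorbance at 515 nm followed. IC50 was taken where [(Ti−Tz)/(C−Tz)]×100 = 50, with Tz as time-zero cell density.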

MDA-MB-231 [6] = assay: Cytotoxicity against human MDA-MB-231 cells assessed as cell growth at 10 uM; conditions: read-out: Activity; outline: as §2
MDA-MB-231 [7] = assay: Cytotoxicity against human MDA-MB-231 cells assessed as cell growth at 0.01 uM after 48 hrs by sulforhodamine B assay; conditions: MDA-MB-231, 48 h, read-out: Activity
U-251 = assay: Cytotoxicity against human U251 cells assessed as cell growth at 0.01 uM after 48 hrs by sulforhodamine B assay; conditions: U-251, 48 h, read-out: Activity
A549 = assay: Growth inhibition of human A549 cells after 48 hrs by sulforhodamine B assay; conditions: A549, 48 h; outline: as §3
OVCAR-4 = assay: Cytotoxicity against human OVCAR4 cells assessed as cell growth at 100 nM after 48 hrs by sulforhodamine B assay; conditions: OVCAR-4, 48 h, read-out: Activity
786-0 = assay: Growth inhibition of human 786-0 cells after 48 hrs by sulforhodamine B assay; conditions: 786-0, 48 h; outline: as §3
HCT-116 = assay: Growth inhibition of human HCT116 cells after 48 hrs by sulforhodamine B assay; conditions: HCT-116, 48 h; outline: as §1
SF-539 = assay: Growth inhibition of human SF539 cells after 48 hrs by sulforhodamine B assay; conditions: SF-539, 48 h; outline: as §1
LOX IMVI = assay: Cytotoxicity against human LOXIMVI cells assessed as cell growth at 0.01 uM after 48 hrs by sulforhodamine B assay; conditions: read-out: Activity
HL-60(TB) [8] = assay: Cytotoxicity against human HL-60(TB) cells assessed as cell growth at 0.001 uM after 48 hrs by sulforhodamine B assay; conditions: HL-60, 48 h, read-out: Activity
Outline: (§4)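 NCI 60-cell panel. Cells are grown in RPMI 1640 with 5% FBS and 2 mM L-glutamine, seeded at 5000–40,000 cells/well according to doubling time, and preincubated 24 h. Time-zero plates are TCA-fixed. Compound from DMSO stock is given at five 10-fold or 1/2-log concentrations for 48 h at 37 °C, 5% CO2. Suspension cells are fixed with 80% TCA (final 16%) and SRB-stained, with absorbance at 515 nm. Percent growth is derived from Tz, control and test readings.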

NCI-H226 = assay: Cytotoxicity against human NCI-H226 cells assessed as cell growth at 0.001 uM after 48 hrs by sulforhodamine B assay; conditions: NCI-H226, 48 h, read-out: Activity
NCI-H322M [9] = assay: Cytotoxicity against human NCI-H322M cells assessed as cell growth at 0.01 uM after 48 hrs by sulforhodamine B assay; conditions: read-out: Activity
OVCAR-8 = assay: Cytotoxicity against human OVCAR8 cells assessed as cell growth at 10 uM after 48 hrs by sulforhodamine B assay; conditions: OVCAR-8, 48 h, read-out: Activity
SK-MEL-2 = assay: Cytotoxicity against human SK-MEL-2 cells assessed as cell growth at 10 uM; conditions: read-out: Activity; outline: as §2
HL-60(TB) [10] = assay: Cytotoxicity against human HL-60(TB) cells assessed as cell growth at 10 uM after 48 hrs by sulforhodamine B assay; conditions: HL-60, 48 h, read-out: Activity; outline: as §4
HT-29 = assay: Growth inhibition of human HT-29 cells after 48 hrs by sulforhodamine B assay; conditions: HT-29, 48 h; outline: as §1
TK-10 = assay: Cytotoxicity against human TK10 cells assessed as cell growth at 10 uM after 48 hrs by sulforhodamine B assay; conditions: TK-10, 48 h, read-out: Activity
[11] = read-out: LC50 (the source's name)

COc1cc(C)cc(-c2nn(CC#N)cc2-c2ccc(-c3cccc(C(C)=O)c3)nc2)c1
growth at 0.001 µM (OVCAR-5): 74%
growth at 0.01 µM (EKVX [1]): 99%
GI50 (HOP-62): 3.07 µM
LC50 (50% lethal concentration) (HOP-62): > 100 µM
TGI (HOP-62): 36.9 µM
growth at 0.1 µM (EKVX [2]): 89%
growth at 1 µM (MDA-MB-468): -42%
growth at 0.01 µM (SNB-19): 102%
growth at 0.01 µM (K562): 80%
growth at 0.001 µM (MDA-MB-231 [3]): 102%
growth at 10 µM (SNB-75): -36%
growth at 10 µM (EKVX [4]): -10%
growth at 10 µM (NCI-H322M [5]): 64.8%
GI50 (CAKI-1): 1.91 µM
TGI (CAKI-1): 10.5 µM
CC50 (CAKI-1; [11]): > 100 µM
growth at 10 µM (MDA-MB-231 [6]): 34.8%
growth at 0.01 µM (MDA-MB-231 [7]): 96%
growth at 0.01 µM (U-251): 92%
GI50 (A549): 3.87 µM
LC50 (A549): > 100 µM
TGI (A549): 30.8 µM
growth at 0.1 µM (OVCAR-4): 92%
GI50 (786-0): 3.52 µM
TGI (786-0): 93 µM
CC50 (786-0; [11]): > 100 µM
GI50 (HCT-116): 2.33 µM
TGI (HCT-116): 10.6 µM
CC50 (HCT-116; [11]): 87.4 µM
GI50 (SF-539): 1.73 µM
TGI (SF-539): 4.65 µM
CC50 (SF-539; [11]): > 100 µM
growth at 0.01 µM (LOX IMVI): 96%
growth at 0.001 µM (HL-60(TB) [8]): 94%
growth at 0.001 µM (NCI-H226): 95%
growth at 0.01 µM (NCI-H322M [9]): 91%
growth at 10 µM (OVCAR-8): -11%
growth at 10 µM (SK-MEL-2): 35.4%
growth at 10 µM (HL-60(TB) [10]): -8%
GI50 (HT-29): 3.28 µM
TGI (HT-29): 18.7 µM
CC50 (HT-29; [11]): > 100 µM
growth at 10 µM (TK-10): -29%
